Source: ChEMBL document CHEMBL1759898, “Synthesis of 5-arylated N-arylthiazole-2-amines as potential skeletal muscle cell differentiation promoters” (Bioorg Med Chem Lett, 2011)
Activity calls are given as the source filed them. No cut-off for these calls is given here.

Tests used:
Type in all cases: functional, cell-based
[1] = system: C2C12; assay: Induction of cell differentiation in mouse C2C12 cells assessed as myotube formation at 5 uM
Summary of the method: (§1)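 C2C12 myoblasts grown 2 days in growth medium to about 70% confluence, then differentiation induced by serum reduction in differentiation medium containing compound at 5 µM final (from 20 mM DMSO stock). Controls received equal DMSO. Incubation at 37 °C for 7 days, medium changed at days 3 and 5. Myotube morphology was photographed under the microscope at 3, 5 and 7 days. Duplicates, four controls.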

[2] = system: C2C12; assay: Induction of cell differentiation in mouse C2C12 cells assessed as myotube formation at 5 uM after 5 days; summary of the method: as §1
[3] = system: C2C12; assay: Induction of cell differentiation in mouse C2C12 cells assessed as myotube formation at 5 uM after 3 days; summary of the method: as §1
[4] = system: C2C12; assay: Induction of cell differentiation in mouse C2C12 cells assessed as myotube formation at 5 uM after 7 days; summary of the method: as §1

Row | Compound | Activity [1] | further results
1 | c1ccc(CN(c2ccccc2)c2ncc(-c3ccccc3)s2)cc1 | Active | –
2 | CCOC(=O)c1ccc(-c2cnc(N(Cc3ccccc3)c3ccccc3)s2)cc1 | Active | –
3 | O=[N+]([O-])c1ccc(-c2cnc(N(Cc3ccccc3)c3ccccc3)s2)cc1 | inactive | –
4 | Cc1ccc(-c2cnc(N(Cc3ccccc3)c3ccccc3)s2)cc1 | inactive | –
5 | Fc1ccc(-c2cnc(N(Cc3ccccc3)c3ccccc3)s2)cc1 | Active | –
6 | Fc1ncccc1-c1cnc(N(Cc2ccccc2)c2ccccc2)s1 | Active | –
7 | c1ccc(CN(c2ccccc2)c2ncc(-c3cccs3)s2)cc1 | Active | Activity [2]: Active; Activity [3]: Active; Activity [4]: Active
8 | Cc1ccccc1-c1cnc(N(Cc2ccccc2)c2ccccc2)s1 | inactive | –
9 | O=[N+]([O-])c1cccc(-c2cnc(N(Cc3ccccc3)c3ccccc3)s2)c1 | Active | –
